From ChEMBL document CHEMBL1138270, “Antimycobacterial activities of novel 1-(cyclopropyl/tert-butyl/4-fluorophenyl)-1,4-dihydro- 6-nitro-4-oxo-7-(substituted secondary amino)-1,8-naphthyridine-3-carboxylic acid” (J Med Chem, 2007)
Values after ≈ are worked out from the molar mass of the structure shown.

Columns and labels:
Vero = experiment: Cytotoxicity against Vero cells after 72 hrs by MTT assay; type: cell-based; settings: Chlorocebus sabaeus
Summary of the method: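 Vero cells were exposed to serially diluted compound up to 62.5 µg/mL for 72 h. Viability was read by cellular conversion of MTT to formazan (CellTiter 96 non-radioactive proliferation assay), and IC50 was derived.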

[1] = test system: Mycobacterium tuberculosis; experiment: Antimycobacterial activity against Mycobacterium tuberculosis H37Rv by agar dilution method; type: functional
Summary of the method: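 MIC was determined by agar dilution, in duplicate.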

[2] = test system: Mycolicibacterium smegmatis; experiment: Antimicrobial activity against Mycobacterium smegmatis by agar dilution method; type: functional
Summary of the method: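 Agar dilution against M. smegmatis ATCC 14468; MIC determined in duplicate.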

[3] = Inhibition of Mycobacterium smegmatis DNA gyrase supercoiling activity; design: species or system Mycolicibacterium smegmatis
Summary of the method: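 Gyrase purified from M. smegmatis was preincubated with compound in DMSO (5% DMSO in reaction). 400 ng relaxed pUC18 was added in 35 mM Tris-HCl pH 7.5, 5 mM MgCl2, 25 mM K-glutamate, 2 mM spermidine, 2 mM ATP, BSA, tRNA and 5% glycerol, 1 h at 37 °C. Samples were heat-inactivated, run on 1% agarose in TAE, and ethidium-stained; IC50 was derived.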

Mus musculus [4] = experiment: Phototoxicity in UV light irradiated Swiss Albino mouse assessed as ear thickness at 140 mg/kg, po; type: organism-based; design: dose 140 mg/kg, route oral; settings: in vivo
Summary of the method: (§1)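 Female Swiss albino mice (~2 months, 20-25 g) were fasted ≥18 h and given 140 mg/kg orally by gavage; controls received 0.5% Na-CMC vehicle at 10 mL/kg. UVA started right after dosing, 4 h (~18 J/cm2). Ear thickness was measured before dosing and at 4, ~24, 48, 72 and 96 h, reported as mean of left and right ears ± SEM.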

Mus musculus [5] = experiment: Phototoxicity in Swiss Albino mouse assessed as ear thickness at 140 mg/kg, po after 4 hrs of irradiation; type: organism-based; design: dose 140 mg/kg, route oral; settings: in vivo; summary of the method: as §1
Mus musculus [6] = experiment: Phototoxicity in Swiss Albino mouse assessed as ear thickness at 140 mg/kg, po after 24 hrs of irradiation; type: organism-based; design: dose 140 mg/kg, route oral; settings: in vivo; summary of the method: as §1
Mus musculus [7] = experiment: Phototoxicity in Swiss Albino mouse assessed as ear thickness at 140 mg/kg, po after 48 hrs of irradiation; type: organism-based; design: dose 140 mg/kg, route oral; settings: in vivo; summary of the method: as §1
Mus musculus [8] = experiment: Phototoxicity in Swiss Albino mouse assessed as ear thickness at 140 mg/kg, po after 72 hrs of irradiation; type: organism-based; design: dose 140 mg/kg, route oral; settings: in vivo; summary of the method: as §1
Mus musculus [9] = experiment: Phototoxicity in Swiss Albino mouse assessed as ear thickness at 140 mg/kg, po after 96 hrs of irradiation; type: organism-based; design: dose 140 mg/kg, route oral; settings: in vivo; summary of the method: as §1
Mus musculus [10] = experiment: Phototoxicity in UV light irradiated Swiss Albino mouse assessed ear erythema at 140 mg/kg, po; type: organism-based; design: dose 140 mg/kg, route oral; settings: in vivo
Mus musculus [11] = experiment: Phototoxicity in Swiss Albino mouse assessed as ear erythema at 140 mg/kg, po after 4 hrs of irradiation; type: organism-based; design: dose 140 mg/kg, route oral; settings: in vivo
Mus musculus [12] = experiment: Phototoxicity in Swiss Albino mouse assessed as ear erythema at 140 mg/kg, po after 24 hrs of irradiation; type: organism-based; design: dose 140 mg/kg, route oral; settings: in vivo
Mus musculus [13] = experiment: Phototoxicity in Swiss Albino mouse assessed as ear erythema at 140 mg/kg, po after 72 hrs of irradiation; type: organism-based; design: dose 140 mg/kg, route oral; settings: in vivo
Mus musculus [14] = experiment: Phototoxicity in Swiss Albino mouse assessed as ear erythema at 140 mg/kg, po after 96 hrs of irradiation; type: organism-based; design: dose 140 mg/kg, route oral; settings: in vivo

SMILES | IC50 (Vero) [µM] | MIC [1] [µM] | MIC [2] [µM] | other results
CN1CCN(c2nc3c(cc2[N+](=O)[O-])c(=O)c(C(=O)O)cn3C(C)(C)C)CC1c1ccccc1 (stereo unspecified) | > 134 | 0.84 (≈ 0.391 µg/mL) | 13.4 (≈ 6.25 µg/mL) | 
O=C(O)c1cn(C2CC2)c2nc(N3CCN(C(=O)C4COc5ccccc5O4)CC3)c([N+](=O)[O-])cc2c1=O (stereo unspecified) | 59.9 | 12 (≈ 6.25 µg/mL) | 6 (≈ 3.13 µg/mL) | 
COc1ccc(CC2C3=C(CCCC3)CCN2c2nc3c(cc2[N+](=O)[O-])c(=O)c(C(=O)O)cn3-c2ccc(F)cc2)cc1 (stereo unspecified) | < 53.5 | 10.7 (≈ 6.25 µg/mL) | 85.5 (≈ 50 µg/mL) | 
CC1CN(c2nc3c(cc2[N+](=O)[O-])c(=O)c(C(=O)O)cn3C2CC2)CC(C)O1 (stereo unspecified) | > 161 | 4.02 (≈ 1.56 µg/mL) | 32.2 (≈ 12.5 µg/mL) | 
CC1CN(c2nc3c(cc2[N+](=O)[O-])c(=O)c(C(=O)O)cn3C(C)(C)C)CC(C)O1 (stereo unspecified) | 159 | 7.74 (≈ 3.13 µg/mL) | 15.4 (≈ 6.25 µg/mL) | 
O=C(O)c1cn(-c2ccc(F)cc2)c2nc(N3CCC(N4CCCCC4)CC3)c([N+](=O)[O-])cc2c1=O | > 126 | 3.15 (≈ 1.56 µg/mL) | 25.2 (≈ 12.5 µg/mL) | 
CC(C)(C)n1cc(C(=O)O)c(=O)c2cc([N+](=O)[O-])c(N3CCN(C(=O)C4COc5ccccc5O4)CC3)nc21 (stereo unspecified) | 116 | 1.45 (≈ 0.779 µg/mL) | 5.82 (≈ 3.13 µg/mL) | 
O=C(O)c1cn(C2CC2)c2nc(N3CCN(C(=O)c4ccco4)CC3)c([N+](=O)[O-])cc2c1=O | 68.9 | 6.9 (≈ 3.13 µg/mL) | 27.6 (≈ 12.5 µg/mL) | 
CC(C)(C)NC(=O)C1c2ccccc2CCN1c1nc2c(cc1[N+](=O)[O-])c(=O)c(C(=O)O)cn2C(C)(C)C (stereo unspecified) | 120 | 2.99 (≈ 1.56 µg/mL) | 6 (≈ 3.13 µg/mL) | 
O=C(O)c1cn2c(n1)CN(c1nc3c(cc1[N+](=O)[O-])c(=O)c(C(=O)O)cn3C1CC1)CC2 | 142 | 3.54 (≈ 1.56 µg/mL) | 28.4 (≈ 12.5 µg/mL) | 
CC(C)(C)n1cc(C(=O)O)c(=O)c2cc([N+](=O)[O-])c(N3CCN(C(=O)c4ccco4)CC3)nc21 | 133 | 3.32 (≈ 1.56 µg/mL) | 6.67 (≈ 3.13 µg/mL) | 
O=C(O)c1cn(C2CC2)c2nc(N3CCN(Cc4ccc5c(c4)OCO5)CC3)c([N+](=O)[O-])cc2c1=O | 127 | 3.16 (≈ 1.56 µg/mL) | 25.3 (≈ 12.5 µg/mL) | 
CC(C)(C)n1cc(C(=O)O)c(=O)c2cc([N+](=O)[O-])c(N3CCn4cc(C(=O)O)nc4C3)nc21 | > 137 | 0.42 (≈ 0.192 µg/mL) | 6.86 (≈ 3.13 µg/mL) | 
COc1ccc(CC2C3=C(CCCC3)CCN2c2nc3c(cc2[N+](=O)[O-])c(=O)c(C(=O)O)cn3C2CC2)cc1 (stereo unspecified) | 118 | 5.89 (≈ 3.13 µg/mL) | 1.47 (≈ 0.78 µg/mL) | IC50 [3]: 56.5 µM; Activity (Mus musculus [4]): 0.33 mm; Activity (Mus musculus [5]): 0.34 mm; Activity (Mus musculus [6]): 0.34 mm; Activity (Mus musculus [7]): 0.38 mm; Activity (Mus musculus [8]): 0.36 mm; Activity (Mus musculus [9]): 0.33 mm; Activity (Mus musculus [10]): Non-toxic; Activity (Mus musculus [11]): Non-toxic; Activity (Mus musculus [12]): Non-toxic; Activity (Mus musculus [13]): Non-toxic; Activity (Mus musculus [14]): Non-toxic
COc1ccc(CC2C3=C(CCCC3)CCN2c2nc3c(cc2[N+](=O)[O-])c(=O)c(C(=O)O)cn3C(C)(C)C)cc1 (stereo unspecified) | > 114 | 5.73 (≈ 3.13 µg/mL) | 11.4 (≈ 6.25 µg/mL) | 
O=C(O)c1cn(C2CC2)c2nc(N3CCC(N4CCCCC4)CC3)c([N+](=O)[O-])cc2c1=O | > 142 | 7.09 (≈ 3.13 µg/mL) | 28.3 (≈ 12.5 µg/mL) | 
O=C(O)c1cn(-c2ccc(F)cc2)c2nc(N3CCN(C(=O)c4ccco4)CC3)c([N+](=O)[O-])cc2c1=O | 123 | 3.07 (≈ 1.56 µg/mL) | 24.6 (≈ 12.5 µg/mL) | 
O=C(O)c1cn(-c2ccc(F)cc2)c2nc(N3CCC(n4c(=O)[nH]c5cc(Cl)ccc54)CC3)c([N+](=O)[O-])cc2c1=O | 53.9 | 2.69 (≈ 1.56 µg/mL) | 10.8 (≈ 6.25 µg/mL) | 
CC(C)(C)NC(=O)C1c2ccccc2CCN1c1nc2c(cc1[N+](=O)[O-])c(=O)c(C(=O)O)cn2-c1ccc(F)cc1 (stereo unspecified) | 112 | 2.79 (≈ 1.56 µg/mL) | 11.2 (≈ 6.25 µg/mL) | 
CC(C)(C)n1cc(C(=O)O)c(=O)c2cc([N+](=O)[O-])c(N3CCC(O)(c4ccc(Cl)cc4)CC3)nc21 | 125 | 3.11 (≈ 1.56 µg/mL) | 24.9 (≈ 12.5 µg/mL) | 
O=C(O)c1cn(C2CC2)c2nc(N3CCC4(CC3)OCCO4)c([N+](=O)[O-])cc2c1=O | 150 | 7.52 (≈ 3.13 µg/mL) | 30 (≈ 12.5 µg/mL) | 
O=C(O)c1cn(C2CC2)c2cc(N3CCNCC3)c(F)cc2c1=O [CIPROFLOXACIN] |  |  |  | IC50 [3]: 15.1 µM
